Published values of several laboratories.

Structure (SMILES) | host | matrix | route | dose | time | setting | concentration
OCc1nc2ccc(NCc3ccc(C(F)(F)F)cc3)cc2[nH]1 | male BALB/c mouse | brain | intravenous | 1 mg/kg | 6 h |  | 26.1 ng/g
CC1(C)NC(=O)N(c2ccc(F)c(Br)c2)C1=O | male Swiss mouse | plasma | oral | 100 mg/kg | 48 h |  | 1110 ng/mL
CC(C)(C)S(=O)(=O)c1cc2c(Nc3ccc4scnc4c3)ncnc2cc1OCCOP(=O)(O)O | BALB/c mouse | plasma | oral | 10 mg/kg | 6 h |  | 21 ng/mL
NCc1cc2c(cc1F)C(=O)N(C1CCC(=O)NC1=O)C2 (stereo not shown) | male CD-1 mouse | plasma | intravenous | 1 mg/kg | 4 h |  | 2.8 ng/mL
CC1(C)NC(=O)N(c2ccc(F)c(S(C)(=O)=O)c2)C1=O | male Swiss mouse | plasma | oral | 100 mg/kg | 1 h |  | 31900 ng/mL
O=C1CCC(N2Cc3cc(CO)c(F)cc3C2=O)C(=O)N1 (stereo not shown) | male CD-1 mouse | plasma | intravenous | 1 mg/kg | 4 h |  | 1.7 ng/mL
Cc1nc2ccc(OCc3ccc(C(F)(F)F)cc3)cc2[nH]1 | male BALB/c mouse | brain | oral | 10 mg/kg | 72 h |  | 2.7 ng/g
CN(C)C(=O)c1cc2cnc(Nc3ccc(-c4ccc5c(=O)cc(N6CCOCC6)oc5c4)cc3)nc2n1C1CCCC1 | BALB/c mouse | brain | oral | 20 mg/kg | 2 h | single dose | 108 ng/g
CC(C)n1ncc2c(C(=O)NCC3(C)CNC3)cc(C3CC3)nc21 | female BALB/c mouse | plasma | intraperitoneal | 50 mg/kg | 8 h |  | 240 ng/mL
Cc1ccc2c(c1)C(=O)[C@]1(O)CCN(c3ccc4nc(C)ccc4c3)C1=N2 | mouse | plasma | intraperitoneal | 10 mg/kg | 30 min |  | 700 nM
O=Cc1cc2c(cc1F)C(=O)N(C1CCC(=O)NC1=O)C2 (stereo not shown) | male CD-1 mouse | plasma | intravenous | 1 mg/kg | 1.02 min |  | 17.2 ng/mL
CC(C)c1cc(C(=O)NCCN)c2cnn(C(C)C)c2n1 | female BALB/c mouse | plasma | intraperitoneal | 50 mg/kg | 30 min |  | 2430 ng/mL
O=C1CCC(N2Cc3cc(C4CCN(Cc5ccccc5)CC4)ccc3C2=O)C(=O)N1 (stereo not shown) | male CD-1 mouse | plasma | oral | 3 mg/kg | 4.98 min |  | 49.6 ng/mL
